Here are results for three compounds from PMC9389372 (RSC Advances, 2022).

Some results are limits rather than exact numbers.

A short description of one series: Cytotoxicity, MTT assay. The note with it: mouse, NIH/3T3 mouse embryonic fibroblast cells. Type of series: cell-based. In short, it runs like this:
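NIH/3T3 mouse embryonic fibroblasts, incubated according to the supplier's recommendation, were seeded at 1 × 10⁴ cells per well. Viability was read by MTT assay following the group's previously described standard procedure.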

For series [1], the target named is human butyrylcholinesterase (Homo sapiens, UniProt P06276). The series is described as follows: BChE inhibition, modified Ellman's spectrophotometric method. It counts as biochemical. As to conditions: for inhibition at 100 µM / inhibition at 1000 µM: read-out: BChE % inhibition. A general note: DTNB colorimetry detects thiols as they appear.
A further series has as its target T1, MAO-A (Homo sapiens, UniProt P21397).
T1 sequence (P21397 1-527): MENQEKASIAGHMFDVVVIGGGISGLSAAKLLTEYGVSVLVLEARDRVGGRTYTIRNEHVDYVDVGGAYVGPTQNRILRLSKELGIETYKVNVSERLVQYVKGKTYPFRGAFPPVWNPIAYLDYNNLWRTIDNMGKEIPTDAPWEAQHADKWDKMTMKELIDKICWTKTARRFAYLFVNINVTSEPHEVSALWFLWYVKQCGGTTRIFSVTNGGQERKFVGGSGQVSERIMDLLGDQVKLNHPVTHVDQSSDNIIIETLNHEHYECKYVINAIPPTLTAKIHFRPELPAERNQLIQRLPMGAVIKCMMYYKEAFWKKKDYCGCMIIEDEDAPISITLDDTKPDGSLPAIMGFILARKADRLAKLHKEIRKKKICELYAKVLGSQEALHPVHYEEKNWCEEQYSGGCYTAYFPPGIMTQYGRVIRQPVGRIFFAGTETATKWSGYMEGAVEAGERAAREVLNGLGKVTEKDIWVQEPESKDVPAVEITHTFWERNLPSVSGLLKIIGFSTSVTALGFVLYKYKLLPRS
The experiment in a line: MAO-A inhibition, in vitro fluorometric method. The note with it: for inhibition at 100 µM / inhibition at 1000 µM: read-out: MAO-A % inhibition. Type of series: biochemical.

The target of another series is beta amyloid 1–42 (Aβ42) (Homo sapiens, UniProt P05067). The series is described as follows: fluorometric beta amyloid 1–42. Type of series: biochemical. The note with it: for inhibition at 0.01 µM / inhibition at 0.1 µM / inhibition at 1 µM / inhibition at 10 µM: read-out: Percent inhibition of beta amyloid 1–42 (Aβ42) peptide aggregation.
Series [2] has as its target Human acetylcholinesterase (Homo sapiens, UniProt P22303). The series is described as follows: AChE inhibition, modified Ellman's spectrophotometric method. As to conditions: for inhibition at 1000 µM: read-out: AChE % inhibition, 10^−3 M. Type of series: biochemical.
For a further series, the target named is T2, MAO-B (Homo sapiens, UniProt P27338).
T2 sequence (P27338 1-520): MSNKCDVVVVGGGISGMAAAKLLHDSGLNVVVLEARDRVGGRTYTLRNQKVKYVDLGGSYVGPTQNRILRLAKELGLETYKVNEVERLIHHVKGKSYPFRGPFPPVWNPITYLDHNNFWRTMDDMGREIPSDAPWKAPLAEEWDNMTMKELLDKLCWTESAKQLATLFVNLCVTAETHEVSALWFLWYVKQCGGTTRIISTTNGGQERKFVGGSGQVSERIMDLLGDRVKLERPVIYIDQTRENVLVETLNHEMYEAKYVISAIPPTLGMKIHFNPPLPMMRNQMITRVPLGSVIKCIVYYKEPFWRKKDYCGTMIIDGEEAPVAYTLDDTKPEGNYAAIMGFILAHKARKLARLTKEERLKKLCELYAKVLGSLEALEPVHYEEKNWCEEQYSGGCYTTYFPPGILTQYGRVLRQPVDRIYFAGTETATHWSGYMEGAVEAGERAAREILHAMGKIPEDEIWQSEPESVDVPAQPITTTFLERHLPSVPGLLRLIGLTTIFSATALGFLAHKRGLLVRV
The experiment in a line: MAO-B inhibition, in vitro fluorometric method. Type of series: biochemical.

Sequence of beta amyloid 1–42 (Aβ42) (P05067 672-713): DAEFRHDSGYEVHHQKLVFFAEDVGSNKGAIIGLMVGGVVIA
Sequence of Human acetylcholinesterase (P22303 32-614): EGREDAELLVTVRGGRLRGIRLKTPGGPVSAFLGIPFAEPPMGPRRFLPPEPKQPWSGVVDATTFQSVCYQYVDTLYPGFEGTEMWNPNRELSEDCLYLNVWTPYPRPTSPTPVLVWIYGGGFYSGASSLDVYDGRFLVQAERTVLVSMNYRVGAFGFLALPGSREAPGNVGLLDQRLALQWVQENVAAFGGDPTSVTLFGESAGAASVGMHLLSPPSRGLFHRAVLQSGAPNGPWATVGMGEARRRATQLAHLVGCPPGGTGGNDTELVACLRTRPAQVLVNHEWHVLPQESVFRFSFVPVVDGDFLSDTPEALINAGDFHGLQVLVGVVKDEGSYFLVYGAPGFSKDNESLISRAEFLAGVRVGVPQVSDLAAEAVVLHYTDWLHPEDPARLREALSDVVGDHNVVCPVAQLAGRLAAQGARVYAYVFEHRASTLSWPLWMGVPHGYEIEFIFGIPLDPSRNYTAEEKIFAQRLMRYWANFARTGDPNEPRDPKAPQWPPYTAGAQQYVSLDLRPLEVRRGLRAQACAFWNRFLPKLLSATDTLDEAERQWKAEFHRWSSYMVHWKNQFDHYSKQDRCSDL
Sequence of human butyrylcholinesterase (P06276 29-602): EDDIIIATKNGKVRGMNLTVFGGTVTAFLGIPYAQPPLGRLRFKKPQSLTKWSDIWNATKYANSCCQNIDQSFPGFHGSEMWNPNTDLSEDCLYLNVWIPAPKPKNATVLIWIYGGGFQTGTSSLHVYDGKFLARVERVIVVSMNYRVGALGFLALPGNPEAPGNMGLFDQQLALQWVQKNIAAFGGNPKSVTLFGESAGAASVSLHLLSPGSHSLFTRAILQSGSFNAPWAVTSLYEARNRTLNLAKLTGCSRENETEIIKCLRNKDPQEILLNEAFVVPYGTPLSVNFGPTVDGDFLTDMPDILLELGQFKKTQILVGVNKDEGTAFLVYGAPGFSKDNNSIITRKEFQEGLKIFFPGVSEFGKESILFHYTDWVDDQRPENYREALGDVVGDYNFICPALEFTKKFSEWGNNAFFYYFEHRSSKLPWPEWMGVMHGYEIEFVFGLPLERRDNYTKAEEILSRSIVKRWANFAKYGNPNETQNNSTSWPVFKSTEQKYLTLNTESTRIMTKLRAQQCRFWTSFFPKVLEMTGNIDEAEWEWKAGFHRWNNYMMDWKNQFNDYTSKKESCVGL

For orientation: IC50 means the concentration that inhibits the measured activity by half. Lower therefore signals higher potency. For orientation: inhibition means how much of the control response was suppressed. On to `CN(C)CCN1CCN(Cc2ccc(C(=O)Nc3nc4ccccc4s3)cc2)CC1` [4f, N-(Benzo[d]thiazol-2-yl)-4-((4-(2-(dimethylamino)ethyl)piperazine-1-yl)methyl)benzamide], for which the IC50 in the series “Cytotoxicity, MTT assay” came out at 72.9 ± 2.7 µM. For the same compound, in series [1], the IC50 is more than 1000 µM, the inhibition at 100 µM stood at 32.8 ± 0.6% and the inhibition at 1000 µM was determined as 45.3 ± 0.9%. On MAO-A, the IC50 was more than 100 µM, the inhibition at 100 µM amounted to 41.3 ± 0.9% and the inhibition at 1000 µM is 67.9 ± 1.1%. Besides, on beta amyloid 1–42 (Aβ42), the inhibition at 0.01 µM worked out at 58.6 ± 1.1%, the inhibition at 0.1 µM was 80.8 ± 2.1%, the inhibition at 1 µM was 90.6 ± 3.1% and the inhibition at 10 µM is 97.3 ± 3.2%. Besides, the inhibition at 1000 µM in series [2] turned out to be 96.4 ± 1.4%.
On MAO-B, `COc1ccc2sc(NC(=O)c3ccc(CN4CCN(CCN(C)C)CC4)cc3)nc2c1` [4m, 4-((4-(2-(Dimethylamino)ethyl)piperazine-1-yl)methyl)-N-(5-methoxybenzo[d]thiazol-2-yl)benzamide] registered an IC50 of 0.0567 ± 0.0022 µM. For the same compound, in series [1], the IC50 is more than 1000 µM, the inhibition at 100 µM was 31.9 ± 0.8% and the inhibition at 1000 µM was determined as 42.4 ± 0.8%. For the same compound, on MAO-A, the IC50 was more than 100 µM, the inhibition at 100 µM turned out to be 37.9 ± 0.8% and the inhibition at 1000 µM was determined as 61.3 ± 0.9%. At beta amyloid 1–42 (Aβ42), the midpoint of inhibition, the IC50, lay at 0.199 ± 0.0088 µM; the inhibition at 0.01 µM was found to be 53.6 ± 1%; the inhibition at 0.1 µM was 72.5 ± 2.2%; the inhibition at 1 µM was 88.9 ± 2%. The inhibition at 10 µM at beta amyloid 1–42 (Aβ42) is 94.7 ± 2.1%. Further, in series [2], it took 0.0278 ± 0.001 µM to reach half-maximal inhibition (IC50) and the inhibition at 1000 µM worked out at 95.3 ± 1.2%.
Compound `C#CCN1CCN(Cc2ccc(C(=O)Nc3nc4ccccc4s3)cc2)CC1` [4d, N-(Benzo[d]thiazol-2-yl)-4-((4-(prop-2-yn-1-yl)piperazine-1-yl)methyl)benzamide] showed an IC50 against MAO-B of 0.11 ± 0.0043 µM. Besides, in series [1], the IC50 was more than 1000 µM, the inhibition at 100 µM is 28.4 ± 0.9% and the inhibition at 1000 µM turned out to be 37.1 ± 0.8%. For the same compound, on MAO-A, the IC50 is more than 100 µM, the inhibition at 100 µM stood at 39.7 ± 0.9% and the inhibition at 1000 µM turned out to be 57.6 ± 0.9%. Further, on beta amyloid 1–42 (Aβ42), the IC50 was determined as 0.242 ± 0.0097 µM, the inhibition at 0.01 µM came to 36.2 ± 1%, the inhibition at 0.1 µM turned out to be 55.2 ± 1.4% and the inhibition at 1 µM is 81.5 ± 2.5%. Besides, on beta amyloid 1–42 (Aβ42), the inhibition at 10 µM amounted to 89.8 ± 3%. Also, in series [2], the IC50 was 0.0896 ± 0.0032 µM and the inhibition at 1000 µM worked out at 91.6 ± 1.3%.
